Sampled rows, rich in hits. Any-hit rate of the full collection: about 4.6%.
GPR7 antagonist – blocks human GPR7 receptor signaling | P48145 | GPR7-expressing cells, fluorescence antagonist assay | inhibition, % at 4.4 µM | actives 1.1% (n = 290,000); in the data active = inhibition above about 16%, passing the limit was not always enough;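 also: cells stimulated with the agonist NPW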
Target sequence (P48145 whole entry, looked up): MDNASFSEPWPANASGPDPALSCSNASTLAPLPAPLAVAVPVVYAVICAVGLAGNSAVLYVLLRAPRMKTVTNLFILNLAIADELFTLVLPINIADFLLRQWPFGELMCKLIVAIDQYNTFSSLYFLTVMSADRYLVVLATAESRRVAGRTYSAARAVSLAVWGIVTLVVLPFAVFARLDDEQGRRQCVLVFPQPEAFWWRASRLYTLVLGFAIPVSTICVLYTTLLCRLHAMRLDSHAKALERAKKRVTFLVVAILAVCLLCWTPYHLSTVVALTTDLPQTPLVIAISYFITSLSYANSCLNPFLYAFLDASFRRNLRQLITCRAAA
OX1R antag-1 – antagonists of human orexin 1 receptor; O43613; CHO/OX1R cells, Fluo-8 calcium fluorescence, orexin A; inhibition, % at 5 µM; actives 0.43% (n = 330,000); AID 434989;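 active = inhibition above its plate's threshold, mean inhibition of all tested compounds on the plate plus 3 SD, cut at about 37% in these data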
TAAR1 ag – human TAAR1 agonism. Q96RJ0. CHO RD-HGA16 TAAR1, Fluo-8 calcium fluorescence; vehicle wells 0%, saturating PEA agonist 100%. activation, % at 3 µM. actives 0.99% (n = 360,000). AID 624467;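 active = activation above the mean activation of all test compounds in the run plus 3 SD, cut at about 38% in these data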
Target sequence (Q96RJ0 whole entry, looked up): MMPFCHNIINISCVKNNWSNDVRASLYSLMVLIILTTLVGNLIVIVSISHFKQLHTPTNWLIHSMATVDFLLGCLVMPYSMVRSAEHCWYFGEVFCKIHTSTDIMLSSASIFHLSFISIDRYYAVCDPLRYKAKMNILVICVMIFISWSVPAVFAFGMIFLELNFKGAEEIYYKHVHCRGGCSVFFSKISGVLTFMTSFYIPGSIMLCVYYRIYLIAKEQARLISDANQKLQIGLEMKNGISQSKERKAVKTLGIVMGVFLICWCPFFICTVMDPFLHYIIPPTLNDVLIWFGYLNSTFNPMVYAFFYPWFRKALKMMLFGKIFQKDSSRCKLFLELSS
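Test system: RD-HGA16 (CHO) cells co-expressing Gα16 and hTAAR1; dosing: one-point dosing at 3 µM (nominal); timing: 17-24 h seeding, 75 min 37 °C dye, 30 min RT; signal: kinetic Fluo-8 calcium fluorescence; read-out basis: % activation relative to PEA EC100 response; controls: DMSO and PEA EC100; replicates: n 1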
OX1R antag-2 – blocks the human orexin 1 receptor. O43613. OX1R-expressing cells, FRET antagonist read-out. inhibition, % at 6.6 µM. actives 1.8% (n = 330,000). AID 485270; in the data active = inhibition mostly above about 38%, no sharp cut-off; inactive = mostly below about 40%
TAAR1 antag – human TAAR1 antagonism | Q96RJ0 | CHO RD-HGA16 TAAR1, Fluo-8 calcium fluorescence, antagonist | inhibition, % at 3 µM | actives 1.5% (n = 360,000) | AID 624466;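 active = inhibition above a per-plate cutoff, the mean inhibition of test compounds on that plate plus 3 SD, cut at about 49% in these data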
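Material: RD-HGA16 CHO cells with stable hTAAR1 and Gα16; Dosing: single nominal final test compound concentration of 3 µM; Schedule: seeding 17-24 h prior, 75-min 37 °C, 30-min RT dye loading; Detection: kinetic Fluo-8 calcium fluorescence measurement; Measure: % inhibition from peak post-agonist over basal fluorescence ratio; Benchmarks: vehicle and agonist controls.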
CHO parental Ca – counter-screen: ATP calcium response change in parental CHO cells; inhibition, % at 5.6 µM; parental CHO-K1, ATP-induced calcium, Fluo-8 fluorescence; actives 0.63% (n = 330,000);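 active = inhibition above that plate's mean sample inhibition plus 3 SD, cut at about 26% in these data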
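Test system: untransfected parental CHO cell line. Compound: one dose, 5.6 µM nominal. Detection: intracellular calcium via Fluo-8 no-wash fluorescent dye. Measure: % inhibition. Benchmarks: ATP-challenged DMSO wells low, unchallenged DMSO wells high.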
GPR7 antag cf – human GPR7 antagonism, confirmation assay. shares compounds with GPR7 antagonist. GPR7-expressing cells, calcium fluorescence antagonist mode. inhibition, % at 4.4 µM. actives 52% (n = 2,400); in the data active = inhibition above about 24%;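 also: stimulated with the GPR7 agonist NPW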
MCHR1 antag – counter-screen for GPR7 antagonists: antagonists of human MCHR1; inhibition, % at 4.4 µM; shares compounds with GPR7 antagonist; actives 62% (n = 2,400); AID 2148; MCHR1-expressing cells, fluorescence antagonist assay; in the data active = inhibition above about 22%
Hits are given with their value; 0 = inactive; - = no result shown.

SMILES	GPR7 antagonist	OX1R antag-1	TAAR1 ag	OX1R antag-2	TAAR1 antag	CHO parental Ca	GPR7 antag cf	MCHR1 antag
COc1ccc(NC(=O)COC(=O)c2cc(OC)c(OC)c(OC)c2)c([N+](=O)[O-])c1	0	0	0	0	0	0	-	-
O=C(Nc1nnc([C@H]2C[C@H](O)[C@@H](CO)O2)s1)c1cccc(OC(F)(F)F)c1	-	-	0	-	0	-	-	-
Cc1cc(C)nc(NS(=O)(=O)c2ccc(NC(=O)Cc3ccccc3F)cc2)n1	0	0	0	0	0	0	-	-
CNC(=O)Nc1cccc2cccnc12	0	0	0	0	0	0	-	-
N=c1c(C(=O)NC2CCCCC2)cc2c(=O)n3ccccc3nc2n1CCc1ccccc1	31.8	0	0	0	0	0	39.2	24.5
CCOc1ccccc1N1CCN(C(=O)/C=C/c2cccc([N+](=O)[O-])c2)CC1	21	0	0	0	0	0	32	41
O=C(Cc1cccs1)N[C@@H]1c2ccccc2CC[C@H]1OCc1ccccc1	-	0	0	0	0	0	-	-
CC(=O)c1ccc(NC(=S)NC(C)c2ccc(Cl)cc2Cl)cc1 (centres undefined)	44	73	41	0	0	64	61	73
Cc1ccc(C2C3=C(NCCN=C3c3ccccc3)C(=O)N2c2ccccc2)cc1 (centres undefined)	-	0	0	0	0	0	-	0
O=C(N[C@H](Cc1ccccc1)C(=O)NCC1CCCO1)[C@H]1O[C@@H](n2ccc(=O)[nH]c2=O)[C@H](O)[C@@H]1O (some centres undefined)	-	-	0	-	0	-	-	-
CCC(C)(C(=O)NC1CCCC1)N(Cc1cccs1)C(=O)c1ccc2c(c1)OCO2 (centres undefined)	29.1	0	0	0	0	0	29.1	24.6
Clc1ccc(C(c2nnnn2CCc2ccccc2)N2CCSCC2)cc1 (centres undefined)	27.9	0	0	0	0	0	31.2	40.9
CC(C)=CCCC1(C)C=Cc2c(c(C)cc3c2[nH]c2cc(O)ccc23)O1 (centres undefined)	-	0	0	0	0	0	-	-
CCC(NC(=O)c1ccc2nc(Cc3ccc(OC)cc3)oc2c1)c1ccncc1 (centres undefined)	46	0	0	0	0	0	39	70
CCc1ccc([C@@H]2C[C@H]3CN(Cc4ccccc4OC)C(=O)[C@]34CCCN24)cc1	24	0	0	0	0	0	0	0
COc1ccccc1N1CCN(CC(=O)Nc2ccc(C)c(F)c2)CC1	26	0	0	0	0	0	0	0
N=c1c(C(=O)NCCc2ccccc2)cc2c(=O)n3ccccc3nc2n1Cc1ccco1	28.0	0	0	0	0	0	51.8	49.5
COc1cccc(OCc2cc(C(=O)NCc3cnc4ccccn34)no2)c1	30	0	0	0	0	0	33	48
COc1ccc(C(CNC(=O)CCNS(=O)(=O)c2ccccc2)N2CCOCC2)cc1 (centres undefined)	-	-	0	-	0	-	-	-
COc1ccc(N2CCN(c3oc(COc4ccc(Cl)cc4Cl)nc3C#N)CC2)cc1	41	0	0	0	0	0	54	35
CCCCN1C(=O)C(NC(C)=O)c2ccccc21 (centres undefined)	26	0	0	0	0	0	0	0
Cc1ccc(CNc2nc(C)nc3sc4c(c23)CCC4)cc1	0	0	0	0	0	0	-	-
Cc1nn(C)c(C)c1Nc1ccc(N2C(=O)C3C4C=CC(C4)C3C2=O)cc1[N+](=O)[O-] (centres undefined)	26	0	0	0	0	0	0	0
CC(C)(C)c1ccc(-c2nc(NCc3cccnc3)c3ccccc3n2)cc1	23	0	0	0	0	0	41	30
O=C(Nc1nc2ccccc2s1)C1CCN(S(=O)(=O)c2cc([N+](=O)[O-])ccc2Cl)CC1	32	51	0	84	0	80	75	75
SMILES	GPR7 antagonist	OX1R antag-1	TAAR1 ag	OX1R antag-2	TAAR1 antag	CHO parental Ca	GPR7 antag cf	MCHR1 antag
COc1cccc(CC(=O)NCC2CCN(C(=O)C(=O)c3cccs3)CC2)c1	-	-	0	-	0	-	-	-
O=C(N/N=C/c1cc([N+](=O)[O-])ccc1O)c1cccc2ccccc12	27	0	0	0	0	0	0	0
CCOc1cc(CNCCSc2nnnn2C)cc(Br)c1OCc1ccc(F)cc1	0	0	0	0	0	0	-	-
CCOc1ccc(CCNC(=O)C2CCC(=O)N2C2CCCCC2)cc1OCC (centres undefined)	0	0	0	0	0	0	-	-
CCOc1cc(/C=C2/COc3ccccc3C2=O)ccc1OCC(=O)N(C)C	24	-	0	-	0	-	0	21
CC(C)Cc1ccc(C(C)C(=O)OCC(=O)c2c[nH]c3ccccc23)cc1 (centres undefined)	34.2	38.7	54.5	0	0	75.1	66.9	78.0
COC(C(=O)Nc1ccc(S(=O)(=O)Nc2ccc(F)cc2)cc1)c1ccccc1 (centres undefined)	21.6	0	56.3	0	0	0	51.2	38.6
CCc1c(-c2ccc(OC)c(OC)c2)ncn1CCc1ccccc1OC	-	-	0	-	0	-	-	-
CCN(CC)CCCNc1ccc(-c2nnc(-c3ccc(OCC(C)C)cc3)o2)cn1	38	0	0	0	0	0	0	48
O=c1c2ccccc2sn1-c1ccc(S(=O)(=O)N2CCCCC2)cc1	0	0	0	0	0	0	-	-
O=C(Nc1ccc2snnc2c1)Nc1cccc2ccccc12	36	0	0	58	0	27	40	77
COC(=O)Nc1ccc2c(c1)Nc1ccccc1CC2	0	0	0	0	0	0	-	-
COc1ccccc1NC(=O)COC(=O)c1ccc(S(=O)(=O)N2CCCCCC2)cc1	-	0	0	0	0	0	-	-
COc1cccc(CNS(=O)(=O)c2ccc(S(=O)(=O)NC3CC3)cc2)c1	0	0	0	0	0	0	-	-
O=C(NCCc1ccccc1)c1ccc(NC(=O)c2cccnc2)cc1	0	-	0	-	0	-	-	-
CNc1[nH]c(=O)[nH]c(=O)c1N=Nc1cc(Cl)ccc1Cl	-	0	0	0	0	0	-	-
COc1ccc(C(CCNCc2ccc(N(C)C)cc2)C(C)C)cc1 (centres undefined)	24	0	0	0	0	0	0	50
CCCCCCCCCCOC(=O)Cn1c(COc2ccc(Cl)cc2)[n+](C)c2ccccc21	60	0	47	0	0	33	66	70
O=C(Nc1ccc(-c2nc3ccccc3[nH]2)cc1)C1CCCN(Cc2ccn[nH]2)C1 (centres undefined)	-	-	0	-	0	-	-	-
COc1ccc([N+](=O)[O-])cc1C(=O)NCCOc1ccc(Cl)cc1	48	0	0	0	0	0	42	47
CCOc1ccc(NS(=O)(=O)c2cc(OC)ccc2OC)cc1	0	0	0	0	0	0	-	-
